Measurements: paper PMC9050788 (European Journal of Drug Metabolism and Pharmacokinetics, 2022)
Entries after “also recorded” stand apart in the source; their conditions may differ.

Assays:
[1] = population analyses; ref data on file; cited from earlier work
[2] = Phase I DDI study of abrocitinib with rifampin; type: in vivo, human
[3] = after a single oral dose of abrocitinib; ref data on file; cited from earlier work
[4] = Phase I DDI study of abrocitinib with probenecid; type: in vivo, human
CYP2B6 = conditions: data on file; cited from earlier work
CYP3A4 = conditions: data on file; cited from earlier work
[5] = system: cytochrome P450 (CYP) 2C19; conditions: CYP2C19; data on file; cited from earlier work
[6] = cited from earlier work
[7] = Safety across the three phase I DDI studies; type: in vivo, human; conditions: all three studies, healthy volunteers
In short: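 Safety population comprised all subjects receiving at least one dose of study medication. Adverse events were summarised descriptively.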

Single vs multiple-dose = type: in vivo, human; conditions: for Mean (SD) plasma concentration: abrocitinib 200 mg once daily; for Contribution to the total active moiety (unbound, adjusted for relative potencies): at steady state with 200 mg QD dosing
CYP2C9 = conditions: data on file; cited from earlier work
[8] = system: organic anion transporter 3 (OAT3); conditions: in vitro transporter profiling; ref data on file; cited from earlier work
[9] = Phase I DDI study of abrocitinib with fluconazole; type: in vivo, human
[10] = Phase I DDI study of abrocitinib with fluvoxamine; type: in vivo, human
[11] = plasma protein binding; ref data on file; cited from earlier work
[12] = Abrocitinib 100 mg single dose (n = 12), rifampin study
[13] = Abrocitinib 200 mg single dose + Rifampin 600 mg QD (n = 12)
[14] = with rifampin vs abrocitinib alone, active moiety unbound
[15] = Abrocitinib 100 mg single dose (n = 12), probenecid study
[16] = Abrocitinib 200 mg single dose + Probenecid 1000 mg BID (n = 12)
[17] = with probenecid vs abrocitinib alone, active moiety unbound
[18] = Abrocitinib 100 mg single dose (n = 12), fluconazole study
[19] = Abrocitinib 100 mg single dose + fluconazole 200 mg QD (n = 12)
[20] = with fluconazole vs abrocitinib alone, active moiety unbound
[21] = Abrocitinib 100 mg single dose (n = 12), fluvoxamine study
[22] = Abrocitinib 100 mg single dose + fluvoxamine 50 mg QD (n = 12)
[23] = with fluvoxamine vs abrocitinib alone, active moiety unbound
[24] = Probenecid 1000 mg BID (n = 12)

SMILES: CCCS(=O)(=O)N[C@H]1C[C@@H](N(C)c2ncnc3[nH]ccc23)C1 [Abrocitinib, N-{cis-3-[Methyl(7H-pyrrolo[2,3-d]pyrimidin-4-yl)amino]cyclobutyl}propane-1-sulfo namide]
- Sex-related differences in pharmacokinetics [1]: no sex-related differences
- Subjects with TEAEs [2, 12]: 2 (16.7) n (%)
- Subjects with TRAEs [2, 12]: 2 (16.7) n (%)
- Subjects with TEAEs [2, 13]: 4 (33.3) n (%)
- Subjects with TRAEs [2, 13]: 4 (33.3) n (%)
- Decrease in AUCinf [2, 14]: 87.6%
- Decrease in Cmax [2, 14]: 79.1%
- Share of circulating species [3]: 26%
- Subjects with TEAEs [4, 15]: 6 (50.0) n (%)
- Subjects with TRAEs [4, 15]: 2 (16.7) n (%)
- Subjects with TEAEs [4, 16]: 5 (41.7) n (%)
- Subjects with TRAEs [4, 16]: 4 (33.3) n (%)
- Increase in Cmax [4, 17]: 1.2 fold
- Contribution to abrocitinib metabolism (CYP2B6): 6%
- Contribution to abrocitinib metabolism (CYP3A4): 11%
- Contribution to abrocitinib metabolism [5]: 53%
- Parent drug excreted unchanged in the urine [6]: 1.0–4.4%
- Serious or severe adverse events [7]: No serious or severe adverse events
- Mean (SD) plasma concentration (Single vs multiple-dose; before dosing on Day 2): 9.16 (7.96) ng/mL
- Mean (SD) plasma concentration (Single vs multiple-dose; before dosing on Day 3): 15.01 (21.38) ng/mL
- Mean (SD) plasma concentration (Single vs multiple-dose; before dosing on Day 4): 14.95 (15.88) ng/mL
- concentration at 24 h (Single vs multiple-dose; human, plasma, oral, 200 mg): 11.3 ng/mL
- Time to steady-state plasma concentrations (Single vs multiple-dose; once-daily administration, achieved by Day 3 of dosing): ≤ 48 h
- Contribution to abrocitinib metabolism (CYP2C9): 30%
- Substrate of OAT3 [8]: not a substrate
- Subjects with TEAEs [9, 18]: 2 (16.7) n (%)
- Subjects with TRAEs [9, 18]: 2 (16.7) n (%)
- Subjects with TEAEs [9, 19]: 7 (58.3) n (%)
- Subjects with TRAEs [9, 19]: 6 (50.0) n (%)
- Increase in AUCinf [9, 20]: 4.8 fold
- Increase in Cmax [9, 20]: 1.9 fold
- Subjects with TEAEs [10, 21]: 3 (25.0) n (%)
- Subjects with TRAEs [10, 21]: 3 (25.0) n (%)
- Subjects with TEAEs [10, 22]: 6 (50.0) n (%)
- Subjects with TRAEs [10, 22]: 3 (25.0) n (%)
- Increase in AUCinf [10, 23]: 2.8 fold
- Increase in Cmax [10, 23]: 1.8 fold

SMILES: CN(c1ncnc2[nH]ccc12)[C@H]1C[C@@H](NS(=O)(=O)CCCO)C1 [M1]
- Share of circulating species [3]: 11%
- Increase in Cmax [4, 17]: 1.4 fold
- Fraction unbound in plasma (fu) [11]: 0.63
- Contribution to the total active moiety (unbound, adjusted for relative potencies) (Single vs multiple-dose): ~ 10%
- Substrate of OAT3 [8]: substrates; also recorded: in part a substrate

SMILES: CC(O)CS(=O)(=O)N[C@H]1C[C@@H](N(C)c2ncnc3[nH]ccc23)C1 (stereo partly shown) [M2]
- Share of circulating species [3]: 12%
- Increase in AUCinf [4, 17]: 2.2 fold
- Increase in Cmax [4, 17]: 1.3 fold
- Fraction unbound in plasma (fu) [11]: 0.71
- Contribution to the total active moiety (unbound, adjusted for relative potencies) (Single vs multiple-dose): ~ 30%
- Substrate of OAT3 [8]: substrates; also recorded: in part a substrate

SMILES: CCCN(CCC)S(=O)(=O)c1ccc(C(=O)O)cc1 [Probenecid, reference compound]
- Subjects with TEAEs [4, 24]: 2 (16.7) n (%)
- Subjects with TRAEs [4, 24]: 2 (16.7) n (%)

SMILES: CO[C@H]1/C=C/O[C@@]2(C)Oc3c(C)c(O)c4c(O)c(c(/C=N/N5CCN(C)CC5)c(O)c4c3C2=O)NC(=O)/C(C)=C\C=C\[C@H](C)[C@H](O)[C@@H](C)[C@@H](O)[C@@H](C)[C@H](OC(C)=O)[C@@H]1C [Rifampin, reference compound]
- Subjects with TEAEs ([2]; Rifampin 600 mg QD (n = 12)): 10 (83.3) n (%)
- Subjects with TRAEs ([2]; Rifampin 600 mg QD (n = 12)): 10 (83.3) n (%)
